Usually pIC50 stands for −log10 of the IC50, conventionally taken in molar units. The term inhibition denotes the drop in the measured response relative to a control, in per cent.

pIC50: −log10 of the molar value.

The test system of experiment [1] is MV4-11. In words: Antiproliferative activity against human MV4-11 cells.
Experiment [2] addresses Tyrosine-protein kinase ABL1 (Homo sapiens) (UniProt P00519). The experiment is described as follows: Inhibition of human Abl kinase at 3 uM in presence of 10 uM ATP. The method, boiled down:
(§1)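 Selectivity panel run at a single compound concentration of 3 µM with 10 µM ATP. Read-out is % inhibition of each kinase. Values are averages of duplicate experiments.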

The species entered for experiment [3] is Rattus norvegicus. In words: Inhibition of rat AMPK at 3 uM in presence of 10 uM ATP. The method, boiled down: as §1
Experiment [4] has as its target Tyrosine-protein kinase ABL2 (Homo sapiens) (UniProt P42684). The experiment is described as follows: Inhibition of human Arg kinase at 3 uM in presence of 10 uM ATP. A digest of the protocol: as §1
The target of experiment [5] is Tyrosine-protein kinase receptor UFO (Homo sapiens) (UniProt P30530). The experiment is described as follows: Inhibition of human Axl kinase at 3 uM in presence of 10 uM ATP. A digest of the protocol:
as §1

Experiment [6] addresses Tyrosine-protein kinase BTK (Homo sapiens) (UniProt Q06187). In words: Inhibition of human BTK kinase at 3 uM in presence of 10 uM ATP. The method, boiled down: as §1
For experiment [7], the target named is Cyclin-dependent kinase 7/ cyclin H (Homo sapiens) (UniProt P51946+P50613). In words: Inhibition of human CDK7/cyclin H/MAT1 at 3 uM in presence of 10 uM ATP. In kind it is protein-complex assay. A digest of the protocol:
as §1

The target in experiment [8] is T1, Serine/threonine-protein kinase Chk1 (Homo sapiens) (UniProt O14757).
T1 sequence (whole entry): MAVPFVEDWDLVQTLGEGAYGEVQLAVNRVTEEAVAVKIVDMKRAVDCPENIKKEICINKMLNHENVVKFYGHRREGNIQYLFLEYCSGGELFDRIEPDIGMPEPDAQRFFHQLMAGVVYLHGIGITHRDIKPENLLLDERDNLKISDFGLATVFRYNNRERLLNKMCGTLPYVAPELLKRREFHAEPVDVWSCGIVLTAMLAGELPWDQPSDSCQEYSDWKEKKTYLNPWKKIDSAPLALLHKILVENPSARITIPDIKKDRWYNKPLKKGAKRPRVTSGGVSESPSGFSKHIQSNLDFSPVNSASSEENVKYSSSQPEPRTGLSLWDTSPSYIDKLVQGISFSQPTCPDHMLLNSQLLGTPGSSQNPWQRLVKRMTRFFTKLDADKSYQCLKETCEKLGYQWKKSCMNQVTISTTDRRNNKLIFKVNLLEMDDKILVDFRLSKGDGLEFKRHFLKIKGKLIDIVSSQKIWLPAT
In words: Inhibition of human CHK1 at 3 uM in presence of 10 uM ATP. The method, boiled down:
as §1

Experiment [9] addresses Tyrosine-protein kinase Fyn (Homo sapiens) (UniProt P06241). The experiment is described as follows: Inhibition of human Fyn at 3 uM in presence of 10 uM ATP. The method, boiled down: as §1
The target of experiment [10] is Glycogen synthase kinase-3 beta (Homo sapiens) (UniProt P49841). The experiment is described as follows: Inhibition of human GSK3-beta at 3 uM in presence of 10 uM ATP. The method, boiled down: as §1
For experiment [11], the target named is Mitogen-activated protein kinase 10 (Homo sapiens) (UniProt P53779). The experiment is described as follows: Inhibition of human JNK3 at 3 uM in presence of 10 uM ATP. The method, boiled down:
as §1

Experiment [12] has as its target Hepatocyte growth factor receptor (Homo sapiens) (UniProt P08581). In words: Inhibition of human Met at 3 uM in presence of 10 uM ATP. A digest of the protocol: as §1
The target of experiment [13] is Ribosomal protein S6 kinase alpha-1 (Homo sapiens) (UniProt Q15418). The experiment is described as follows: Inhibition of human Rsk1 at 3 uM in presence of 10 uM ATP. The method, boiled down:
as §1

For experiment [14], the target named is BDNF/NT-3 growth factors receptor (Homo sapiens) (UniProt Q16620). The experiment is described as follows: Inhibition of human TrkB at 3 uM in presence of 10 uM ATP. A digest of the protocol:
as §1

For experiment [15], the target named is RAF proto-oncogene serine/threonine-protein kinase (Homo sapiens) (UniProt P04049). In words: Inhibition of human c-RAF at 3 uM in presence of 10 uM ATP. A digest of the protocol: as §1
The target of experiment [16] is T2, Receptor-type tyrosine-protein kinase FLT3 (Homo sapiens, UniProt P36888).
T2 sequence (P36888 whole entry): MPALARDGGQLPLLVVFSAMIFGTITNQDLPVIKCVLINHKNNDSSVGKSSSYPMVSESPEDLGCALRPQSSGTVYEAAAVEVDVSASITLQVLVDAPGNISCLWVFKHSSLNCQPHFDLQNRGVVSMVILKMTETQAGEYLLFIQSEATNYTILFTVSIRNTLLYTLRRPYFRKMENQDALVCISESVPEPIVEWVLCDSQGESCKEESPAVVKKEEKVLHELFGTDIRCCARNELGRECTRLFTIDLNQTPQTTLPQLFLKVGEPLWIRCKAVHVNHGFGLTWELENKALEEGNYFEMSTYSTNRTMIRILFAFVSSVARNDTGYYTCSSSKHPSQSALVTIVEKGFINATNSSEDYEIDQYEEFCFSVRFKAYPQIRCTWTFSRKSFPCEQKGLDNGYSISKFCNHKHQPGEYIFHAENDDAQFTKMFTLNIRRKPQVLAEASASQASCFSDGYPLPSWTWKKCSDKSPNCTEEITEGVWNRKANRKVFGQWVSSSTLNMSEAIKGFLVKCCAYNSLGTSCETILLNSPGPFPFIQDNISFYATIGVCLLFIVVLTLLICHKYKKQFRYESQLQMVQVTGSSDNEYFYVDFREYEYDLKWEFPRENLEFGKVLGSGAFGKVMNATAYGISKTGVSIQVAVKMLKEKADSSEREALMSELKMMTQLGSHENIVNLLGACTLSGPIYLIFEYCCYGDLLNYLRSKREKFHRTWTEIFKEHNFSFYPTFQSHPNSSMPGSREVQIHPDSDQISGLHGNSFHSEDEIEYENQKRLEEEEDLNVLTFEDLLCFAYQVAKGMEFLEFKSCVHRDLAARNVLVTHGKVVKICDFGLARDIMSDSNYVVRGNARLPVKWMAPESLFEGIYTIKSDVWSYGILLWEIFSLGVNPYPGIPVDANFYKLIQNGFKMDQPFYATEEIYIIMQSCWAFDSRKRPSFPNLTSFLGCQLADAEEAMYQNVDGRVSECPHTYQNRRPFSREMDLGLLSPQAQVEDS
The experiment is described as follows: Inhibition of FLT3.

Glycogen synthase kinase-3 beta (Homo sapiens), sequence (P49841 whole entry, looked up): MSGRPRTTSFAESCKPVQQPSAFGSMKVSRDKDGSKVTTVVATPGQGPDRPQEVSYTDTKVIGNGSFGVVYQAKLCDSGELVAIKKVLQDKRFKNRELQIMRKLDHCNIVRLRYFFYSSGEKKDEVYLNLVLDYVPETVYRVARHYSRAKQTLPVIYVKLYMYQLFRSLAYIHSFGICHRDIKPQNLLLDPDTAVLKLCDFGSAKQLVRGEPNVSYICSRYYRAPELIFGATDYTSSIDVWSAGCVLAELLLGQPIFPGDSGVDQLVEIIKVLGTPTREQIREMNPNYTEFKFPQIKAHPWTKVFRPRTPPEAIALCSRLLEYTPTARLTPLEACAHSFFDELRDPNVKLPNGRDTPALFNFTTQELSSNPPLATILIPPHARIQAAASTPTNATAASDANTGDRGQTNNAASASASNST
Tyrosine-protein kinase Fyn (Homo sapiens), sequence (P06241 2-537 limits assumed): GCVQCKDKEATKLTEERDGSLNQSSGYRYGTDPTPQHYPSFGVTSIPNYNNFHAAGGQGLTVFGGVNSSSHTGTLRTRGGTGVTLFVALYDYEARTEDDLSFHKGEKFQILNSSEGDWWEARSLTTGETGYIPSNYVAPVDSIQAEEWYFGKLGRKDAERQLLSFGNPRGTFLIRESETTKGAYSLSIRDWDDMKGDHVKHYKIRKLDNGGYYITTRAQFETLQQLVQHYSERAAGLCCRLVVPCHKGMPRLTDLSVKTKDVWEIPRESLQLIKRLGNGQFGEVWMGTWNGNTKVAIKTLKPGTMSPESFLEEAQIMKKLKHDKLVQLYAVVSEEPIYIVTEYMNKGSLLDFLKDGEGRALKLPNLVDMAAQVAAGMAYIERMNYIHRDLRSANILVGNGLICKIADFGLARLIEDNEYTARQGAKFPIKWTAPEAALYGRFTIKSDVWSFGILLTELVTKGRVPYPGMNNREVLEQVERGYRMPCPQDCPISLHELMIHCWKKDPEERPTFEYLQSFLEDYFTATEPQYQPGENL
Tyrosine-protein kinase BTK (Homo sapiens), sequence (Q06187 whole entry): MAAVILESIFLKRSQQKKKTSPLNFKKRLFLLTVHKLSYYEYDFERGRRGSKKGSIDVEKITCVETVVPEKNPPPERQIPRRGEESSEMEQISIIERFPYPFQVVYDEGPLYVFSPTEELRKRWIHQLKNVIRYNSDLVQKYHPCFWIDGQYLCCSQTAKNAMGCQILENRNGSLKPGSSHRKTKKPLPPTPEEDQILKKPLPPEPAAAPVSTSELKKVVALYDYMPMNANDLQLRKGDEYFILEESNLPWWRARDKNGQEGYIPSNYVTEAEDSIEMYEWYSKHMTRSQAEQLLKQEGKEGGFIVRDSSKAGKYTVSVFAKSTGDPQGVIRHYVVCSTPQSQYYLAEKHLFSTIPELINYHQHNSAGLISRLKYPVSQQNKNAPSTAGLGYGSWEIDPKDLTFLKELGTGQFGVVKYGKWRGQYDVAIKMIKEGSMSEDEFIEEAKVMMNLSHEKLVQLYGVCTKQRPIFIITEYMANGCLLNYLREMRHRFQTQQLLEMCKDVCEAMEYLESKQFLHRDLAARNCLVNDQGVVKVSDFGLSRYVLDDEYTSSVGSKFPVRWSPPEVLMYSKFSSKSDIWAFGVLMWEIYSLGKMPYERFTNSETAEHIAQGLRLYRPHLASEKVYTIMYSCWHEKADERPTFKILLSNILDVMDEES
Mitogen-activated protein kinase 10 (Homo sapiens), sequence (P53779 whole entry): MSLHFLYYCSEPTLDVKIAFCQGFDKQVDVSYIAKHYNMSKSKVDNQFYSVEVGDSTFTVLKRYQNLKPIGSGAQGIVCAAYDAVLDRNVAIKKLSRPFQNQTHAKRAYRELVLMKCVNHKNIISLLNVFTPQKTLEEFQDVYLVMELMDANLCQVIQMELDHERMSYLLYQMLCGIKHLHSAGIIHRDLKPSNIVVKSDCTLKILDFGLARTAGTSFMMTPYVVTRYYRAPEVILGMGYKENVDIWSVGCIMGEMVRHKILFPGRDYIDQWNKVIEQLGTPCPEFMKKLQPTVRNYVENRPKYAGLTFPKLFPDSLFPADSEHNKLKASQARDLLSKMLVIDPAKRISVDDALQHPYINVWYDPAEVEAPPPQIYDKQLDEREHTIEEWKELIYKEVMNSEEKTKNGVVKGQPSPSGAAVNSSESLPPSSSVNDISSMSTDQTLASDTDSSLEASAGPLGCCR
Tyrosine-protein kinase ABL2 (Homo sapiens), sequence (P42684 whole entry): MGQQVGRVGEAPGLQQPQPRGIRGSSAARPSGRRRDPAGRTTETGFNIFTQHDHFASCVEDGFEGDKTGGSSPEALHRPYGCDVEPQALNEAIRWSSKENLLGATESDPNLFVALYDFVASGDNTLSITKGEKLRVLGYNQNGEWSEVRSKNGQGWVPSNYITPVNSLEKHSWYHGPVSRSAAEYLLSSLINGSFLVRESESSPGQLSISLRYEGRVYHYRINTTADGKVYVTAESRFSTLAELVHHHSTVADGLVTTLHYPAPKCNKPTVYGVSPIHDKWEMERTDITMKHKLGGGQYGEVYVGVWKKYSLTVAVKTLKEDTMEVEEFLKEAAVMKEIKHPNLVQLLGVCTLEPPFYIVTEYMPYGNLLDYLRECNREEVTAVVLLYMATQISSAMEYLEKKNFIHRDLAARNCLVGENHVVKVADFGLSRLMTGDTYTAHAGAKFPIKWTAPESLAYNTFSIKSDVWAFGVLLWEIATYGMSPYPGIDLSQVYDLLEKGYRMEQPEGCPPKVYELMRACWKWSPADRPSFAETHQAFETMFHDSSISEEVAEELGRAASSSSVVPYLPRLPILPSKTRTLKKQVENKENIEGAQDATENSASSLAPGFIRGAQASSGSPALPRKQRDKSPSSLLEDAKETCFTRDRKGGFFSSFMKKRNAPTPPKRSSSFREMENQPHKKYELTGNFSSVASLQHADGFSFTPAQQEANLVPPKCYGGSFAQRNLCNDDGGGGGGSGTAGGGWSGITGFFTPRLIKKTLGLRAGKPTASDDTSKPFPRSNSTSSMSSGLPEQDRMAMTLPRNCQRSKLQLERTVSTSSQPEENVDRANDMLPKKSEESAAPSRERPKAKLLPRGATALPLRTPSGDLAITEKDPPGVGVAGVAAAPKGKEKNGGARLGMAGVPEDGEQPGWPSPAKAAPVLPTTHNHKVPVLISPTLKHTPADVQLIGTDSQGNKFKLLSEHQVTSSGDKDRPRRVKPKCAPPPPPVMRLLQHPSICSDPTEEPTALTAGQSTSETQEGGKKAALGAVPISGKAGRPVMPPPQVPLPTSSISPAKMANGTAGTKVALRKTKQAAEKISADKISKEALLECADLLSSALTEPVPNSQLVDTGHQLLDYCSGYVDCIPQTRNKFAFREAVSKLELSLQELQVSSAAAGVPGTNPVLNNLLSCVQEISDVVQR
RAF proto-oncogene serine/threonine-protein kinase (Homo sapiens), sequence (P04049 whole entry): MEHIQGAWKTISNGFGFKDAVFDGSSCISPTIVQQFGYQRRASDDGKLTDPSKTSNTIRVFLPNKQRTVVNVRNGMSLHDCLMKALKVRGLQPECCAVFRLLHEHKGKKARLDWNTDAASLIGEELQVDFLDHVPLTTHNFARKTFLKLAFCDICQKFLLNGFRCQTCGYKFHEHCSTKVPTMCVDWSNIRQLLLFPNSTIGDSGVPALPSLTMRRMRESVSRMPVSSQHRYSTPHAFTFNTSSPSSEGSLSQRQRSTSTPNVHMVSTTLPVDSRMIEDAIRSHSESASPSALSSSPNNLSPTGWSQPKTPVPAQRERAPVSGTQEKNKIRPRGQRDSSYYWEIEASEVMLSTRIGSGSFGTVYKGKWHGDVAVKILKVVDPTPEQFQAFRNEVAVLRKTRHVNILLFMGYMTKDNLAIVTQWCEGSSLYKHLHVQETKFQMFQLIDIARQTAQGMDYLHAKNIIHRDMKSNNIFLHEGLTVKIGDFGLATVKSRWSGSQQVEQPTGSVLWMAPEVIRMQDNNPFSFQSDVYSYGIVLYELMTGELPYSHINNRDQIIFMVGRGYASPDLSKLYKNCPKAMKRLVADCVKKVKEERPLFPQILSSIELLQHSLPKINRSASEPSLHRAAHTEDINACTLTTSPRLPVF
BDNF/NT-3 growth factors receptor (Homo sapiens), sequence (Q16620 32-822 limits assumed): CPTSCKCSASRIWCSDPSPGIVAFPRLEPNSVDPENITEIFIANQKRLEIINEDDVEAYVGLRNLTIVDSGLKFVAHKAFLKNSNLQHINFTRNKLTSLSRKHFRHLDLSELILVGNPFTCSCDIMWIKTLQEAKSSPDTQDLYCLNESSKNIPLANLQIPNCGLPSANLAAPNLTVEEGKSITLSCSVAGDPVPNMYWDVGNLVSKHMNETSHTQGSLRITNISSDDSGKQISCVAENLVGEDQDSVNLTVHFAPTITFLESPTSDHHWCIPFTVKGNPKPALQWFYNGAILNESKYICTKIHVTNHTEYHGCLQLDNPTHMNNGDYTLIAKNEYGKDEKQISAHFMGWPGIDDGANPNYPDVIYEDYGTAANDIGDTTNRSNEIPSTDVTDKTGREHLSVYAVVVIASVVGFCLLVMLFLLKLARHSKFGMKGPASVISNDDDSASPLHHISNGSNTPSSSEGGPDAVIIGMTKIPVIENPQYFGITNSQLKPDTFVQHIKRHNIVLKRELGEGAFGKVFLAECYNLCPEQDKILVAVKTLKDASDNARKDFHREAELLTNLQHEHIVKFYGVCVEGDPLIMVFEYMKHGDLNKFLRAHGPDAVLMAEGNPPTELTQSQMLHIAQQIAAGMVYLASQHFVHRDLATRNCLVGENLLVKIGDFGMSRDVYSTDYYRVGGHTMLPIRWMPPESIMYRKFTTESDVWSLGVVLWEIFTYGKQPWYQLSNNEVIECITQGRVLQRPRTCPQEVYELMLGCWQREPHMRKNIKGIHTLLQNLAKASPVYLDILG

For the molecule `COc1ccc(C(=O)Nc2sc3c(c2C(N)=O)CCCC3)cc1OC`, the figures for the pIC50 in experiment [1] and in [16] were 6.47 and 7.38, respectively. The inhibition in [2] is 21%; in experiment [3] it was -4%; in experiment [4], 49%; in experiment [5], -10%; in experiment [6] it was 14%; in experiment [7] it was -1%. In addition, the inhibition in experiment [8] was -7%; in [9], 33%; in experiment [10], -2%; in [11] it was -6%; in experiment [12], 13%; in experiment [13] it was 3%. For the same molecule, the figures for the inhibition in experiment [14] and in [15] were 39% and -1%, respectively.

(Values after ChEMBL document CHEMBL1147807, “Identification of 2-acylaminothiophene-3-carboxamides as potent inhibitors of FLT3” (Bioorg Med Chem Lett, 2006).)
